# Source: PubChem BioAssay (several laboratories)
# A selection: hits, their analogues and other compounds. The true share with any hit is near 3.2%.
# DAX1 inh-1: DAX1 (NR0B1) inhibitors on StAR promoter, primary screen, cell-based, luminescence, SF-1 (NR5A1), full-length DAX-1; inhibition, % at 6.8 µM; HEK293T StAR-luciferase reporter, SF-1/DAX-1 repression relief; 370,000 compounds, 1.1% hits;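 active = inhibition above the mean over all tested compounds plus 3 SD, cut at about 3.6% in these data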;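 note: 0% = DAX-1 cells with DMSO and 100% = cells lacking DAX-1 with DMSO; higher inhibition means more luminescence from relief of DAX-1 repression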
# SMARCA2 act: SMARCA2 (BRM) function activators, primary screen, cell-based, luminescence, high throughput | MG213 cells, MMTV-luciferase reporter, dexamethasone, overnight | 370,000 compounds, 1% hits | AID 652017, 2013 | activation, % at 9.1 µM; in the data active = activation above about 7.8%;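 note: 0% = vehicle wells and 100% = reference activator wells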
# NR2E3 ag-1: inhibitors of NR2E3-RetCOR corepressor binding, primary screen, NR2E3 agonist project, biochemical, TR-FRET, GST-NR2E3, biotin-RetCOR | Photoreceptor-specific nuclear receptor (Homo sapiens), Q9Y5X4 | 1536-well | inhibition of corepressor binding, % at 4.78 µM | 320,000 compounds, 0.12% hits;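 active = percent inhibition above the cutoff of mean plus 3 SD of all tested compounds, set per screening campaign, cut at about 20% in these data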;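 note: 0% = DMSO wells and 100% = biotin wells as full block of FRET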
# Target sequence (Q9Y5X4 whole entry, looked up): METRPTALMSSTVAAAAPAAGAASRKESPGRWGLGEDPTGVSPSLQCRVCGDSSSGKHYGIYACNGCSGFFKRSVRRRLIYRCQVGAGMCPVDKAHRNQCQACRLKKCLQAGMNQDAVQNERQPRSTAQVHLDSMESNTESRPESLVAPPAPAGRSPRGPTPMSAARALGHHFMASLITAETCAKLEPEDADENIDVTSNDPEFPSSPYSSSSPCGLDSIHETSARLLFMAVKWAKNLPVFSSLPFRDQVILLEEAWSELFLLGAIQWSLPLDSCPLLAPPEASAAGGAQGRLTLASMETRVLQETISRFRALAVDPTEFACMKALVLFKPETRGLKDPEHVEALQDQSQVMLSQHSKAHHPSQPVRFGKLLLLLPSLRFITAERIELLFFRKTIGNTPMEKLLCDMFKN
#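 Format: 1536-well format; test system: GST-NR2E3 and biotin-RetCOR proteins; read-out basis: percent inhibition of TR-FRET ratio; timing: 5 h incubation at 4 °C; detection: time-resolved FRET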
# GASC-1 inh: inhibitors of GASC-1 histone demethylase, primary screen, biochemical, fluorescence, DELFIA europium; AID 2099, 2009; Lysine-specific demethylase 4C (Homo sapiens), Q9H3R0; inhibition, % at 2.35 µM; 330,000 compounds, 0.069% hits; GST-JMJD2C(1-420) H3K9me3 demethylation;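 active = more than half of a compound's replicate wells show inhibition beyond 50%, single wells judged on their own value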;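 note: signal counts dimethyl H3K9 product captured on neutravidin plate; 0% = median of DMSO wells and 100% = 0.3 times that DMSO median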
# DAX1 inh-2: DAX1 (NR0B1) inhibitors, primary screen, cell-based, HEK293, Gal4-DAX1, luciferase luminescence; 340,000 compounds, 0.99% hits; inhibition, % at 6.75 µM; HEK293 Gal4-DAX1 luciferase reporter; Nuclear receptor subfamily 0 group B member 1 (Homo sapiens), P51843;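 active = inhibition above the mean over all tested compounds plus 3 SD, cut at about 4.2% in these data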;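 note: 0% = DAX1-transfected cells with DMSO and 100% = empty-vector control cells with DMSO; inhibition shows as a rise in luminescence from relieved DAX1 repression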
# Target sequence (P51843 207-470 limits assumed): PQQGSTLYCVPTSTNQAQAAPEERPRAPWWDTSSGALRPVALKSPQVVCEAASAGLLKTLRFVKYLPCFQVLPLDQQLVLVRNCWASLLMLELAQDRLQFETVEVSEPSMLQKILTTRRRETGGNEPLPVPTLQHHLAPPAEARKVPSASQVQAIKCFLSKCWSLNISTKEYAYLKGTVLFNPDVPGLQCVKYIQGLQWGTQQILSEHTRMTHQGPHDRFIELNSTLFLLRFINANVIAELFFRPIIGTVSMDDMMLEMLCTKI
# NR2E3 ag-2: NR2E3 agonists in two-hybrid cells, primary screen, cell-based, luminescence, CHO-S, Gal4-NCOR/VP16-NR2E3 | 360,000 compounds, 0.35% hits | inhibition of corepressor binding, % at 3.98 µM | luciferase | AID 602229, 2012;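 active = inhibition above the mean of all tested compounds plus 3 SD, cut at about 70% in these data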;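 note: 0% = DMSO with NR2E3 transfected cells and 100% = cells lacking NR2E3 construct; higher means lower luciferase signal from less NR2E3 corepressor binding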
# DAX1 conf: DAX1 (NR0B1) inhibitors relieving SF-1 repression, confirmation, cell-based, luminescence, HEK293T, full-length DAX-1, SF-1 activated StAR promoter | shares compounds with DAX1 inh-1 | HEK293T StAR-promoter luciferase reporter, SF-1/DAX-1 repression | inhibition, % at 6.8 µM | 2,400 compounds, 87% hits | AID 652134, 2013;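 active = inhibition above the average of every tested compound plus 3 SD, cut at about 3.8% in these data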;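 note: 0% = DAX-1 cells with DMSO and 100% = no DAX-1 control cells with DMSO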
# SF1 AF2mut Luc: StAR reporter signal changes without DAX1, counter-screen for DAX1 inhibitor project, cell-based, luminescence, AF-2 mutant SF-1, transactivation. shares compounds with DAX1 inh-1. HEK293 StAR-luciferase, SF-1 AF2 mutant. inhibition, % at 6.8 µM. 2,400 compounds, 78% hits;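 active = inhibition above the mean of all tested compounds plus 3 SD, cut at about 3% in these data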;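 note: 0% = DAX-1 transfected cells with DMSO and 100% = cells without DAX-1 with DMSO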
# An asterisk follows results filed as active; i = inactive; ? = inconclusive; . = not tested or not shown.
SMILES,DAX1 inh-1,SMARCA2 act,NR2E3 ag-1,GASC-1 inh,DAX1 inh-2,NR2E3 ag-2,DAX1 conf,SF1 AF2mut Luc
Cc1cccc(NC(=O)c2ccc(OC3CSC3)cc2)c1,4.8*,4.6,0.5,-4.4,0.7,-54.9,7.8*,4.0*
CC1=CC(c2ccccc2)=Nc2ccc(C)cc2N1,5.9*,6.7,3.0,4.9,0.1,-129.7,15.4*,8.7*
O=C(Cc1ccccc1F)N1CCC(n2nnc3ncccc32)CC1,-0.6,-5.7,.,.,.,.,.,.
Oc1ccc(-c2nnc(-c3ccc(O)cc3)nn2)cc1,5.5*,5.4,-1.7,1.3,-0.9,-165.8,13.1*,8.4*
CCC(CO)Oc1cc(NC(=O)c2ccc(C)cc2)c2ncn(C(C)C)c2c1 (stereo not drawn),0.1,1.3,3.7,3.8,-1.3,-0.5,.,.
O=C(Nc1ccc2c(c1)OCCO2)Nc1ccc2c(c1)OCO2,5.4*,5.3,6.2,-5.5,-0.5,-155.4,13.6*,6.7*
CCOc1ccc(NC(=O)c2ccc3c(c2)N(C)CCS3)cc1,5.0*,2.6,.,.,2.5,-55.0,5.0*,2.5
CCN(C(=O)C1CCCN1S(=O)(=O)c1cccnc1)c1ccccc1 (stereo not drawn),1.2,-3.6,.,.,.,.,.,.
COC(=O)CSc1nc2cc(C)ccc2cc1C#N,5.0*,5.5,0.2,?,4.4*,-196.7,18.1*,9.3*
COc1cc2c(c(OC)c1OC)-c1ccc(OC)c(=O)cc1[C@@H](NC(C)=O)CC2,6.5*,-1.9,4.2,4.0,0.8,32.3,23.2*,-4.2
COc1ccc(-c2cc(CC3(C(=O)O)CCN(C(=O)OC(C)(C)C)CC3)on2)c(OC)c1,-0.1,-0.8,1.3,2.6,1.0,2.0,.,.
c1ccc(CSc2ncnc3c2ncn3C2CCCCO2)cc1 (stereo not drawn),5.1*,2.6,.,.,3.6,-99.6,6.3*,3.5*
CC(=O)Nc1sc(N/N=C/c2ccc(O)cc2)nc1-c1ccc(C)cc1,-0.2,-0.2,-0.1,3.9,-1.2,6.7,.,.
COc1ccc(S(=O)(=O)N2CCC(C(=O)N(C)Cc3ccc(C)o3)CC2)cc1OC,1.4,6.7,-5.2,0.5,-0.2,3.2,.,.
O=C(CN(CCc1ccccc1)S(=O)(=O)c1cccs1)N1CCOCC1,-0.4,-1.6,.,.,.,.,.,.
CCCc1cc(=O)n2[nH]c(C)c(-c3ccc(OC)cc3)c2n1,-0.2,-1.5,0.5,-3.8,0.3,-24.6,.,.
COc1cc2c(cc1NC(=O)CSc1nnc(-c3ccccn3)n1-c1ccccc1)oc1ccccc12,-2.0,1.7,.,.,.,.,.,.
CC(=O)n1cc(/C=N/NC(N)=S)c2ccccc21,-0.3,2.6,2.0,-12.5,1.8,-30.3,.,.
C=CCN(C(=O)[C@@H](C)[C@@H](O)c1ccc(C(C)=O)cc1)c1ccccc1,-0.5,-2.2,.,.,.,.,.,.
CCc1ccc(OCC(=O)NC2CCCCC2)c(Br)c1,6.9*,1.4,-2.4,-12.2,1.2,-205.3,6.9*,4.4*
CCOc1ccc(S(=O)(=O)Nc2ccc(C(=O)NCC3(N4CCCCC4)CCCCC3)cc2)cc1,8.7*,-1.4,0.0,i,2.3,-0.8,8.3*,4.9*
CCOc1ccc(-c2cc(C(=O)Nc3ccc(F)cc3)[nH]n2)c(C)c1,7.4*,6.4,.,.,.,-87.3,10.2*,6.7*
CCN(CC)S(=O)(=O)c1ccc(NC(=O)CCN2C(=O)C3CC=CCC3C2=O)cc1 (stereo not drawn),5.2*,0.5,3.6,.,1.3,-11.1,0.9,0.9
O=C(O)c1ccccc1S(=O)(=O)CC(=O)N1CCCCC1,0.2,-4.3,-0.1,7.1,-0.2,-24.5,.,.
CC(=O)N(C)c1ccc(N=Nc2ccc3ncccc3c2)cc1,5.5*,2.6,.,.,0.7,-111.1,10.2*,3.7*
SMILES,DAX1 inh-1,SMARCA2 act,NR2E3 ag-1,GASC-1 inh,DAX1 inh-2,NR2E3 ag-2,DAX1 conf,SF1 AF2mut Luc
COc1ccccc1-c1ccc(OCCCN2CCC(C(O)(c3ccccc3)c3ccccc3)CC2)cc1,-0.4,-6.1,.,.,.,.,.,.
CC(C)C[C@H](NC(=O)OCC1c2ccccc2-c2ccccc21)C(=O)O,5.8*,0.4,.,.,1.3,-18.4,6.6*,5.8*
O=C(NCCS(=O)(=O)NCCc1ccccc1)c1ccccc1,4.7*,-0.2,-0.1,1.2,0.6,-7.5,3.0,1.2
COCCn1c(=O)[nH]c2cc(C(=O)Nc3cc(OC)c(OC)c(OC)c3)ccc2c1=O,-0.2,-0.6,1.8,2.6,-1.5,-16.9,.,.
Cc1nnc(SCC(=O)Nc2nsc(-c3ccc(C(C)(C)C)cc3)n2)s1,7.3*,0.8,-0.3,0.6,4.4*,-118.9,10.9*,6.0*
COC(=O)c1cc(NC(C)=O)ccc1N1CCOCC1,0.0,2.0,-2.4,-10.8,-0.1,8.4,.,.
CC(=NNC(=O)CSc1nnc(-c2ccccc2)n1-c1ccccc1)c1ccc2ccccc2c1,-0.1,-3.6,.,.,.,.,.,.
Cc1cc(Cl)ccc1OCC(=O)OCC(=O)Nc1ccc(Cl)cn1,-0.2,0.6,.,.,0.7,-14.2,.,.
COc1ccc2nc(C(c3ccc(C)cc3)n3c(-c4ccccc4Br)nc4ccccc43)[nH]c2c1 (stereo not drawn),5.8*,6.3,.,.,.,-143.7,8.5*,5.5*
COc1ccc(-c2csc(N3C(=N)SCC3=O)n2)cc1,6.9*,6.8,1.3,8.4,1.7,-95.9,16.3*,7.4*
CCc1ccc(NC(=O)Nc2ccon2)cc1,4.6*,1.6,0.3,2.7,2.9,-82.0,5.6*,5.4*
CCOc1cc(C(=O)NN=C2CCCC2)cc(OCC)c1OCC,6.9*,-2.3,0.2,8.5,0.4,25.8,0.7,-2.2
COc1ccc(/C(C)=N/Nc2nccnc2Cl)cc1,5.6*,7.9*,-3.6,40.2,-1.2,-99.0,4.2*,2.8
COC(=O)[C@H](Cc1ccccc1)NC(=O)[C@H]1O[C@@H](n2cnc3c(=O)[nH]c(N)nc32)[C@H](O)[C@@H]1O,-0.5,-2.4,.,.,.,.,.,.
COc1ccc(CN2CCC(CNC(=O)Nc3ccccc3)CC2)cc1,-0.7,-4.1,.,.,.,.,.,.
COc1ccccc1C(=O)NC1CCCCN(Cc2ccc(Cl)cc2)C1=O (stereo not drawn),-0.8,-2.5,.,.,.,.,.,.
COc1cccc(NC(=O)Nc2ccc3c(c2)OCO3)c1,8.4*,1.5,2.3,-6.5,1.2,-118.6,6.2*,4.9*
